Assay results pooled from the literature.
Compare with care: the assays were run in different laboratories.
Target: 5'-AMP-activated protein kinase catalytic subunit alpha-2 (PRKAA2, Homo sapiens, UniProt P54646)

C[C@H]1CCN(c2nccc(-c3cnn4ncccc34)n2)C1 — remaining binding (binding; 1 µM): 84%
O=C(NCC1CCOCC1)c1n[nH]cc1NC(=O)c1c(F)cccc1F — remaining binding (binding, competition with immobilised ligand; 1 µM): 100%
CNC(=O)Nc1ccc2c(c1)CC[C@@]21OC(=O)N(CC(=O)N(Cc2ccc(F)cc2)[C@@H](C)C(F)(F)F)C1=O — remaining binding (cell-free assay, competition with immobilised ligand; 1 µM): 99%
COc1cnc(Nc2cccc(S(N)(=O)=O)c2)nc1N1CCN(c2ccccc2)CC1 — remaining binding (binding, competition with immobilised ligand; 1 µM): 100%
O=C(NCCCN1CCOCC1)c1ccc(Nc2nccc(-c3cc4ccccc4s3)n2)cc1 — remaining binding (binding, competition with immobilised ligand; 1 µM): 41%
CN(C)c1nccc(-c2cnn3ncccc23)n1 — remaining binding (binding; 1 µM): 100%
CCC(=O)N[C@@H]1CC[C@H](C(=O)N(C)c2ccc(-c3nc4ccccc4o3)cc2)C1 — remaining binding (cell-free assay, competition with immobilised ligand; 1 µM): 74%
COc1ccnn2ncc(-c3ccnc(N(C)C)n3)c12 — remaining binding (binding; 1 µM): 79%
O=C(c1ccc(Nc2ncc(Cl)c(-c3ccc(Cl)s3)n2)cc1)N1CCC(N2CCCC2)CC1 — remaining binding (binding, competition with immobilised ligand; 1 µM): 8.2%
N[C@H]1CCN(c2nccc(-c3cnn4ncccc34)n2)C1 — remaining binding (binding; 1 µM): 100%
COc1ncc2cc3ccccc3nc2c1C#N — remaining binding (cell-free assay, competition with immobilised ligand; 5 µM): 96%
Cc1c(NC(=O)c2cc(C(N)=O)nc3cc(F)ccc23)c(C(F)(F)F)nn1Cc1ccc(C#N)cc1 — remaining binding (cell-free assay, competition with immobilised ligand; 1 µM): 100%
C[C@@H](c1ccc(-n2cnc3c(N)ncnc32)cc1)N1CCc2nn(C)c(Cc3ccccc3)c2C1=O — remaining binding (binding, competition with immobilised ligand; 0.1 µM): 100%
CN(c1nccc(-c2cnn3ncccc23)n1)C1CC1 — remaining binding (binding; 1 µM): 100%
Cc1c[nH]c2nccc(Oc3c(F)cc(Nc4cc(Cl)nc(N)n4)cc3F)c12 — remaining binding (cell-free assay, competition with immobilised ligand; 0.1 µM): 89%
CCN1CCN(Cc2ccc(C(=O)Nc3ccc(C)c(Oc4ccc5c(c4)CC(=O)N5)c3)cc2C(F)(F)F)CC1 — remaining binding (binding, competition with immobilised ligand; 1 µM): 100%
CC(=O)c1c(NS(C)(=O)=O)c2cc(-c3ccc(Cl)cc3)c(-c3ccc(Cl)cc3Cl)nc2n(C)c1=O — remaining binding (cell-free assay, competition with immobilised ligand; 1 µM): 85%
C=CC(=O)N1CCC(C(=O)NCC(=O)N2CCN(c3nc(-c4cnc(N)nc4C(F)F)nc(N4CCOCC4)n3)CC2)CC1 — remaining binding (binding, competition with immobilised ligand; 1 µM): 100%
CN(C)c1nccc(-c2cnc3ncccn23)n1 — remaining binding (binding; 1 µM): 80%
CN(C)c1ncnc(-c2ccc3nc(Nc4cc(CN5CCN(C(=O)CC(F)(F)F)CC5)ccn4)[nH]c3c2)c1Cl — remaining binding (cell-free assay, competition with immobilised ligand; 1 µM): 100%
O=C(c1ccc(Nc2ncc(Cl)c(-c3cc4ccccc4s3)n2)cc1)N1CCC(N2CCCC2)CC1 — remaining binding (binding, competition with immobilised ligand; 1 µM): 4%
c1cncc(-c2cccc(Nc3nccc(NC4CCCCC4)n3)c2)c1 — remaining binding (binding, competition with immobilised ligand; 10 µM): 23%
